Activity calls are given as the source filed them. The calls are words filed in the database; no cut-off is given here.
Experiments:
[1] = Antiplatelet aggregation activity against 100 uM arachidonic acid-induced rabbit platelet assessed as platelet aggregation at 100 uM relative to control; format: functional, Oryctolagus cuniculus
In short: (§1)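 Platelets were preincubated with test sample or vehicle (0.5% DMSO) at 37 °C for 1 min. Aggregation was then triggered with arachidonic acid (100 µM), collagen (10 µg/mL), thrombin (0.1 U/mL) or PAF (2 ng/mL). Results are given as percent aggregation, mean ± SD, with significance at p < 0.05 and p < 0.01.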

[2] = Antiplatelet aggregation activity against 10 ug/mL collagen-induced rabbit platelet assessed as platelet aggregation at 100 uM relative to control; format: functional, Oryctolagus cuniculus; in short: as §1
Platelet [3] = assay: Stimulation of rabbit platelet aggregation at 30.9 +/- 6.0 ug/mL; format: functional, cell-based; conditions: Oryctolagus cuniculus
[4] = Antiplatelet aggregation activity against 2 ng/mL platelet activating factor-induced rabbit platelet assessed as platelet aggregation at 100 uM relative to control; format: functional, Oryctolagus cuniculus; in short: as §1
[5] = Antiplatelet aggregation activity against 0.1 U/mL thrombin-induced rabbit platelet assessed as platelet aggregation at 100 uM relative to control; format: functional, Oryctolagus cuniculus; in short: as §1
[6] = Antiplatelet aggregation activity against 2 ng/mL platelet activating factor-induced rabbit platelet assessed as platelet aggregation at 150 uM relative to control; format: functional, Oryctolagus cuniculus; in short: as §1
[7] = Antiplatelet aggregation activity against 10 ug/mL collagen-induced rabbit platelet assessed as platelet aggregation at 150 uM relative to control; format: functional, Oryctolagus cuniculus; in short: as §1
[8] = Antiplatelet aggregation activity against 0.1 U/mL thrombin-induced rabbit platelet assessed as platelet aggregation at 150 uM relative to control; format: functional, Oryctolagus cuniculus; in short: as §1
[9] = Antiplatelet aggregation activity against 100 uM arachidonic acid-induced rabbit platelet assessed as platelet aggregation at 150 uM relative to control; format: functional, Oryctolagus cuniculus; in short: as §1
Platelet [10] = assay: Stimulation of rabbit platelet aggregation at 28.4 +/- 4.8 ug/mL; format: functional, cell-based; conditions: Oryctolagus cuniculus

Row | Compound | Activity [1] | Activity [2] | Activity (Platelet [3]) | Activity [4] | Activity [5] | Activity [6] | Activity [7] | Activity [8] | Activity [9] | Activity (Platelet [10])
1 | CC(C)[C@@H]1C[C@@H](O)[C@H]2[C@@]1(CO)CC[C@@]1(C)[C@H]3C(=CC[C@]21C)[C@@]1(C)CC[C@H](O)C(C)(C)[C@@H]1C[C@@H]3O [RUBIARBONOL A] | 83.8% | 89.6% | Active | 91.3% | 90.7% |  |  |  |  | 
2 | CC(C)[C@@H]1C[C@@H](O)[C@H]2[C@@]1(C)CC[C@@]1(C)[C@H]3C(=CC[C@]21C)[C@@]1(C)CC[C@H](O)C(C)(C)[C@@H]1C[C@@H]3O [RUBIARBONOL B] |  | 82.2% |  |  |  | 90.4% | 79.8% | 89.6% | 80.4% | 
3 | CC(=O)O[C@@H]1C[C@@H](C(C)C)[C@]2(CO)CC[C@@]3(C)[C@H]4C(=CC[C@]3(C)[C@@H]12)[C@@]1(C)CCC(=O)C(C)(C)[C@@H]1C[C@@H]4O [RUBIARBONONE A] | 85.4% | 88.1% |  | 90.3% | 91.1% |  |  |  |  | Active
